{
  "source": "ChEMBL document CHEMBL3351782",
  "about": "“Synthesis and biological evaluation of glaucocalyxin A derivatives as potential anticancer agents” (Eur J Med Chem, 2014)",
  "key": {"[1]": {"test_system": "KB", "assay": "Induction of apoptosis in human KB cells assessed as early apoptotic cells level at 5 uM after 48 hrs by Annexin V and propidium iodide staining based flow cytometry (reference value: 7.08%)", "type": "functional", "summary_of_the_method": "(§1)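 KB cells were plated in 6-well plates at 2.5 × 10^5 cells/mL and treated for 48 h. Adherent and floating cells were pooled, washed twice in PBS and stained with Annexin V and PI in binding buffer for 20 min at room temperature. Samples were read immediately on a FACSCalibur; untreated cells served as control. Values are means ± SE of at least three independent experiments.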"}, "[2]": {"test_system": "KB", "assay": "Induction of apoptosis in human KB cells assessed as viable cells level at 5 uM after 48 hrs by Annexin V and propidium iodide staining based flow cytometry (reference value: 87.4%)", "type": "functional", "summary_of_the_method": "as §1"}, "[3]": {"assay": "Antiproliferative activity against human SMMC7721 cells after 48 hrs by MTT assay", "type": "functional, cell-based", "settings": "SMMC-7721, 48 h", "summary_of_the_method": "(§2)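 Cells were seeded at 3 × 10^3 per well and exposed 24 h later, while growing exponentially, to compounds at final concentrations of 1.25 to 40 for 48 h. MTT (5 mg/mL in PBS) was then added for 6 h. The medium was aspirated, the formazan dissolved in DMSO and absorbance read at 570 nm. Survival is relative to untreated cells; IC50 comes from triplicate wells in at least three independent experiments.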"}, "[4]": {"test_system": "KB", "assay": "Induction of apoptosis in human KB cells assessed as late apoptotic cells level at 20 uM after 48 hrs by Annexin V and propidium iodide staining based flow cytometry (reference value: 2.26%)", "type": "functional", "summary_of_the_method": "as §1"}, "[5]": {"test_system": "KB", "assay": "Induction of apoptosis in human KB cells assessed as necrotic cells level at 10 uM after 48 hrs by Annexin V and propidium iodide staining based flow cytometry (reference value: 3.23%)", "type": "functional", "summary_of_the_method": "as §1"}, "[6]": {"assay": "Antiproliferative activity against human SGC7901 cells after 48 hrs by MTT assay", "type": "functional, cell-based", "settings": "SGC-7901, 48 h", "summary_of_the_method": "as §2"}, "[7]": {"test_system": "A549", "assay": "Antiproliferative activity against human A549 cells after 48 hrs by MTT assay", "type": "functional, cell-based", "settings": "A549, 48 h", "summary_of_the_method": "as §2"}, "[8]": {"test_system": "KB", "assay": "Induction of apoptosis in human KB cells assessed as early apoptotic cells level at 10 uM after 48 hrs by Annexin V and propidium iodide staining based flow cytometry (reference value: 7.08%)", "type": "functional", "summary_of_the_method": "as §1"}, "[9]": {"test_system": "KB", "assay": "Induction of apoptosis in human KB cells assessed as viable cells level at 10 uM after 48 hrs by Annexin V and propidium iodide staining based flow cytometry (reference value: 87.4%)", "type": "functional", "summary_of_the_method": "as §1"}, "[10]": {"test_system": "KB", "assay": "Induction of apoptosis in human KB cells assessed as early apoptotic cells level at 20 uM after 48 hrs by Annexin V and propidium iodide staining based flow cytometry (reference value: 7.08%)", "type": "functional", "summary_of_the_method": "as §1"}, "[11]": {"assay": "Chemical stability in 10 mM pH 7.4 PBS buffer assessed as parent compound remaining at 1 uM at 37 degC after 24 hrs by HPLC method", "type": "physicochemical", "settings": "read-out: Stability", "summary_of_the_method": "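DMSO stock was diluted into pre-warmed 10 mM PBS, pH 7.4, with 1% v/v DMSO final, and incubated at 37 °C. Aliquots were taken at set times and injected directly onto reversed-phase HPLC (ODS column, water + 0.1% TFA eluent, external standard). The result is percent parent remaining after 24 h, mean ± SD, n = 3.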"}, "[12]": {"test_system": "KB", "assay": "Induction of apoptosis in human KB cells assessed as viable cells level at 20 uM after 48 hrs by Annexin V and propidium iodide staining based flow cytometry (reference value: 87.4%)", "type": "functional", "summary_of_the_method": "as §1"}, "[13]": {"test_system": "KB", "assay": "Retention time of the compound in human KB cells lysates treated with 500 uM in presence of 10 mM cysteine by LC-HRMS method"}, "[14]": {"assay": "Stability in 80% rat plasma assessed as parent compound remaining at 1 uM at 37 degC after 24 hrs by HPLC method", "type": "ADME, cell-free", "settings": "read-out: Stability", "summary_of_the_method": "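Thawed rat plasma was diluted to 80% v/v with 0.1 M PBS, pH 7.4. Compound was spiked from DMSO stock (1% v/v DMSO final) and held at 37 °C. Aliquots were quenched with two volumes of acetonitrile and centrifuged at 4 °C, 10,000 g, 10 min. Supernatants were run on HPLC with external standard; the result is percent parent remaining at 24 h, mean ± SD, n = 3.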"}, "[15]": {"test_system": "KB", "assay": "Prodrug conversion in human KB cells lysates assessed as formation of cysteine conjugates at 500 uM in presence of 10 mM cysteine by LC-HRMS method", "type": "ADME, cell-based, Lysate", "summary_of_the_method": "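KB cells (5 × 10^6) were lysed by freeze/thaw. DMSO stock prepared just before use was added to lysate already containing cysteine, with DMSO matched in controls, and incubated at 37 °C. Aliquots taken at 30 min and 1 h were mixed with two volumes of acetonitrile and centrifuged (4 °C, 10,000 g, 10 min). They were analysed by LC-HRMS in positive mode using a water + 0.1% formic acid/methanol gradient.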"}, "[16]": {"test_system": "KB", "assay": "Induction of apoptosis in human KB cells after 48 hrs by Annexin V and propidium iodide staining based flow cytometry", "type": "functional, cell-based", "summary_of_the_method": "as §1"}, "[17]": {"test_system": "B16", "assay": "Antiproliferative activity against mouse B16 cells after 48 hrs by MTT assay", "type": "functional, cell-based", "settings": "B16, 48 h", "summary_of_the_method": "as §2"}, "[18]": {"test_system": "KB", "assay": "Antiproliferative activity against human KB cells after 48 hrs by MTT assay", "type": "functional, cell-based", "summary_of_the_method": "as §2"}, "[19]": {"test_system": "KB", "assay": "Induction of apoptosis in human KB cells assessed as necrotic cells level at 5 uM after 48 hrs by Annexin V and propidium iodide staining based flow cytometry (reference value: 3.23%)", "type": "functional", "summary_of_the_method": "as §1"}, "[20]": {"test_system": "KB", "assay": "Induction of apoptosis in human KB cells assessed as necrotic cells level at 20 uM after 48 hrs by Annexin V and propidium iodide staining based flow cytometry (reference value: 3.23%)", "type": "functional", "summary_of_the_method": "as §1"}, "[21]": {"assay": "Antiproliferative activity against human HL60 cells after 48 hrs by MTT assay", "type": "functional, cell-based", "settings": "HL-60, 48 h", "summary_of_the_method": "as §2"}, "[22]": {"test_system": "KB", "assay": "Induction of apoptosis in human KB cells assessed as late apoptotic cells level at 10 uM after 48 hrs by Annexin V and propidium iodide staining based flow cytometry (reference value: 2.26%)", "type": "functional", "summary_of_the_method": "as §1"}, "[23]": {"assay": "Antiproliferative activity against human HL7702 cells after 48 hrs by MTT assay", "type": "cell-based", "settings": "L02, 48 h", "summary_of_the_method": "as §2"}, "[24]": {"test_system": "KB", "assay": "Induction of apoptosis in human KB cells assessed as late apoptotic cells level at 5 uM after 48 hrs by Annexin V and propidium iodide staining based flow cytometry (reference value: 2.26%)", "type": "functional", "summary_of_the_method": "as §1"}},
  "data": [
    {"compound": "C=C1C(=O)[C@@]23[C@H](O)C[C@@H]4C(C)(C)C(=O)CC[C@@]4(C)[C@@H]2CC[C@@H]1[C@H]3O", "note": "[GLAUCOCALYXIN A]", "values": [
      {"measurement": "Activity", "setting": "[1]", "result": 10.7, "unit": "%"},
      {"measurement": "Activity", "setting": "[2]", "result": 80.6, "unit": "%"},
      {"measurement": "IC50", "setting": "[3]", "result": 8.11, "unit": "µM"},
      {"measurement": "Activity", "setting": "[4]", "result": 19, "unit": "%"},
      {"measurement": "Activity", "setting": "[5]", "result": 2.69, "unit": "%"},
      {"measurement": "IC50", "setting": "[6]", "result": 11.7, "unit": "µM"},
      {"measurement": "IC50", "setting": "[7]", "result": 7.5, "unit": "µM"},
      {"measurement": "Activity", "setting": "[8]", "result": 14.3, "unit": "%"},
      {"measurement": "Activity", "setting": "[9]", "result": 76.1, "unit": "%"},
      {"measurement": "Activity", "setting": "[10]", "result": 33.4, "unit": "%"},
      {"measurement": "remaining at 24 h, 1 µM", "setting": "[11]", "result": 109, "unit": "%"},
      {"measurement": "Activity", "setting": "[12]", "result": 43.9, "unit": "%"},
      {"measurement": "Retention_time", "setting": "[13]", "result": 5.75, "unit": "min"},
      {"measurement": "remaining at 24 h, 1 µM", "setting": "[14]", "result": 24.2, "unit": "%"},
      {"measurement": "Retention_time", "setting": "[15]", "result": 2.42, "unit": "min"},
      {"measurement": "Activity", "setting": "[16]", "result": "Dose-dependent effect"},
      {"measurement": "IC50", "setting": "[17]", "result": 4.84, "unit": "µM"},
      {"measurement": "IC50", "setting": "[18]", "result": 6.47, "unit": "µM"},
      {"measurement": "Activity", "setting": "[19]", "result": 4.95, "unit": "%"},
      {"measurement": "Activity", "setting": "[20]", "result": 3.59, "unit": "%"},
      {"measurement": "IC50", "setting": "[21]", "result": 5.52, "unit": "µM"},
      {"measurement": "Activity", "setting": "[22]", "result": 6.89, "unit": "%"},
      {"measurement": "IC50", "setting": "[23]", "result": 8.62, "unit": "µM"},
      {"measurement": "Activity", "setting": "[24]", "result": 3.69, "unit": "%"}
    ]}
  ]
}
